Results pooled from the literature.
Compare with care: the assays were run in different laboratories.
PIK3CA: Phosphatidylinositol 4,5-bisphosphate 3-kinase catalytic subunit alpha isoform (PIK3CA, Homo sapiens, UniProt P42336)
PIK3CA M1043I: Phosphatidylinositol 4,5-bisphosphate 3-kinase catalytic subunit alpha isoform (PIK3CA, Homo sapiens, UniProt P42336, M1043I)
PIK3CA H1047L: Phosphatidylinositol 4,5-bisphosphate 3-kinase catalytic subunit alpha isoform (PIK3CA, Homo sapiens, UniProt P42336, H1047L)
PIK3CA H1047Y: Phosphatidylinositol 4,5-bisphosphate 3-kinase catalytic subunit alpha isoform (PIK3CA, Homo sapiens, UniProt P42336, H1047Y)
PIK3CA E545A: Phosphatidylinositol 4,5-bisphosphate 3-kinase catalytic subunit alpha isoform (PIK3CA, Homo sapiens, UniProt P42336, E545A)
PIK3CA E542K: Phosphatidylinositol 4,5-bisphosphate 3-kinase catalytic subunit alpha isoform (PIK3CA, Homo sapiens, UniProt P42336, E542K)
PIK3CA I800L: Phosphatidylinositol 4,5-bisphosphate 3-kinase catalytic subunit alpha isoform (PIK3CA, Homo sapiens, UniProt P42336, I800L)
PIK3CA Q546K: Phosphatidylinositol 4,5-bisphosphate 3-kinase catalytic subunit alpha isoform (PIK3CA, Homo sapiens, UniProt P42336, Q546K)
PIK3CA C420R: Phosphatidylinositol 4,5-bisphosphate 3-kinase catalytic subunit alpha isoform (PIK3CA, Homo sapiens, UniProt P42336, C420R)
PIK3CA E545K: Phosphatidylinositol 4,5-bisphosphate 3-kinase catalytic subunit alpha isoform (PIK3CA, Homo sapiens, UniProt P42336, E545K)

SMILES | target | test | setting | remaining binding
COc1cnc(Nc2cccc(S(N)(=O)=O)c2)nc1N1CCN(c2ccccc2)CC1 | PIK3CA | binding, competition with immobilised ligand | 1 µM | 98%
Nc1ncc2c(n1)-c1c([nH]c3ccc(C#CC4CC4)cc13)CCCC2 | PIK3CA | binding, competition with immobilised ligand | 1 µM | 90%
N[C@H]1CCN(c2nccc(-c3cnn4ncccc34)n2)C1 | PIK3CA M1043I | binding | 1 µM | 91%
C=CC(=O)N1CCC(C(=O)NCC(=O)N2CCN(c3nc(-c4cnc(N)nc4C(F)F)nc(N4CCOCC4)n3)CC2)CC1 | PIK3CA H1047L | binding, competition with immobilised ligand | 1 µM | 0.45%
Cc1cc(C)c(-n2ccn3nc(-c4cccnc4)cc23)cc1NC(=O)c1cc(C#N)cc(S(F)(F)(F)(F)F)c1 | PIK3CA H1047Y | cell-free assay, competition with immobilised ligand | 0.1 µM | 76.2%
CN1CCN(c2ccc(Nc3nccc(-c4ccccc4)n3)cc2C(F)(F)F)CC1 | PIK3CA E545A | binding | 10 µM | 100%
CC(C)CC(=O)N1CCc2nc(-c3ccc(Br)cc3)nc(N(C)Cc3ccccc3)c2C1 | PIK3CA E542K | cell-free assay, competition with immobilised ligand | 0.1 µM | 100%
CC1CCCN1c1nccc(-c2cnn3ncccc23)n1 (stereo not shown) | PIK3CA | binding | 1 µM | 100%
c1cncc(-c2cccc(Nc3nccc(NC4CCCCC4)n3)c2)c1 | PIK3CA M1043I | binding, competition with immobilised ligand | 10 µM | 84%
Cc1cnc(Nc2ccc(C(=O)N3CCC(N4CCCC4)CC3)cc2)nc1-c1cc2ccccc2s1 | PIK3CA I800L | binding, competition with immobilised ligand | 1 µM | 100%
O=C(Nc1c[nH]nc1C(=O)NC1CCNCC1)c1cc(F)cc(F)c1 | PIK3CA E542K | binding, competition with immobilised ligand | 1 µM | 88%
O=C(NCCCN1CCOCC1)c1ccc(Nc2ncc(Cl)c(-c3ccc(Cl)s3)n2)cc1 | PIK3CA Q546K | binding, competition with immobilised ligand | 1 µM | 100%
CCc1ccccc1C(=O)Nc1n[nH]c2c(C)c(F)c(C3C(C#N)=C(C)N(C)C(C)=C3C#N)cc12 | PIK3CA H1047Y | cell-free assay, competition with immobilised ligand | 1 µM | 77%
F[C@@H]1CCN(c2nccc(-c3cnn4ncccc34)n2)C1 | PIK3CA C420R | binding | 1 µM | 90%
CNCc1ccccc1-c1csc([C@H](C)Nc2nc(C)nc3cc(OC)c(OC)cc23)c1 | PIK3CA M1043I | cell-free assay, competition with immobilised ligand | 1 µM | 100%
c1cnn2ncc(-c3ccnc(N4CCC45COC5)n3)c2c1 | PIK3CA | binding | 1 µM | 79%
Nc1cnc(N2CCc3cc(S(=O)(=O)Nc4c(F)cc(Cl)cc4F)cc(N4CCCC4=O)c32)nc1 | PIK3CA H1047L | cell-free assay, competition with immobilised ligand | 1 µM | 60%

SMILES | target | test | setting | remaining binding
COc1cnc(Nc2cccc(S(N)(=O)=O)c2)nc1N1CCN(c2ccccc2)C(=O)C1 | PIK3CA H1047Y | binding, competition with immobilised ligand | 1 µM | 81%
O=C(c1ccc(Nc2nccc(-c3cc4ccccc4s3)n2)cc1)N1CCC(N2CCCC2)CC1 | PIK3CA E542K | binding, competition with immobilised ligand | 1 µM | 99%
O=C(NCC1CCOCC1)c1n[nH]cc1NC(=O)c1c(F)cccc1F | PIK3CA E545A | binding, competition with immobilised ligand | 1 µM | 100%
O=C(NCCCN1CCOCC1)c1ccc(Nc2nccc(-c3cc4ccccc4s3)n2)cc1 | PIK3CA | binding, competition with immobilised ligand | 1 µM | 93%
Cc1cnn2ncc(-c3ccnc(N(C)C)n3)c2c1 | PIK3CA | binding | 1 µM | 100%
COc1ncc2cc3ccccc3nc2c1C#N | PIK3CA H1047L | cell-free assay, competition with immobilised ligand | 5 µM | 98%
C[C@@H](c1ccc(-n2cnc3c(N)ncnc32)cc1)N1CCc2nn(C)c(Cc3ccccc3)c2C1=O | PIK3CA C420R | binding, competition with immobilised ligand | 0.1 µM | 98%
CN(CCCC(F)(F)F)c1nccc(-c2cnn3ncccc23)n1 | PIK3CA E545A | binding | 1 µM | 100%
CCN1CCN(Cc2ccc(C(=O)Nc3ccc(C)c(Oc4ccc5c(c4)CC(=O)N5)c3)cc2C(F)(F)F)CC1 | PIK3CA E545K | binding, competition with immobilised ligand | 1 µM | 93%
CN(C)c1ncc(F)c(-c2cnn3ncccc23)n1 | PIK3CA Q546K | binding | 1 µM | 86%
O=C(c1ccc(Nc2ncc(Cl)c(-c3cc4ccccc4s3)n2)cc1)N1CCC(N2CCCC2)CC1 | PIK3CA M1043I | binding, competition with immobilised ligand | 1 µM | 62%
CO[C@@H](C)c1c(Nc2ccc([C@H](N(C)C(=O)C3CCS(=O)(=O)CC3)C(F)(F)F)cc2)cnc2cc(Cl)nn12 | PIK3CA E545K | binding, competition with immobilised ligand | 1 µM | 48%
CN1CCN(c2ccc(Nc3nccc(-c4cccc([N+](=O)[O-])c4)n3)cc2C(F)(F)F)CC1 | PIK3CA C420R | binding | 10 µM | 53%
FC(F)(F)c1ccc2c(c1)nc(-c1cccnc1)n2C1CC1 | PIK3CA C420R | cell-free assay, competition with immobilised ligand | 1 µM | 92%
O=C(c1ccc(Nc2ncc(Cl)c(-c3ccc(Cl)s3)n2)cc1)N1CCC(N2CCCC2)CC1 | PIK3CA I800L | binding, competition with immobilised ligand | 1 µM | 92%
COCCOc1nc(-c2ccc(Cl)nc2)nc2c1CN(C(=O)c1ncn3ccccc13)CC2 | PIK3CA M1043I | cell-free assay, competition with immobilised ligand | 0.1 µM | 88%
CNC(=O)[C@@H]1CC[C@@H](n2c(-c3ccc4cnccc4c3)nc3ccc(C(=O)NCc4cccc(C(N)=O)c4)cc32)C1 | PIK3CA C420R | binding, competition with immobilised ligand | 1 µM | 90%
